Experimental findings from ChEMBL document CHEMBL4043220, “Rational design of conformationally constrained oxazolidinone-fused 1,2,3,4-tetrahydroisoquinoline derivatives as potential PDE4 inhibitors” (Bioorg Med Chem, 2017) are described below.

The term IC50 denotes the concentration that inhibits the measured activity by half. In general, inhibition in vivo refers to the relative decrease from the control value, in per cent. As usually defined, the inhibition is the percentage by which the read-out fell short of the control.

Series [1] addresses T1, 3',5'-cyclic-AMP phosphodiesterase 4B (Homo sapiens, UniProt Q07343). The series can be described thus: Inhibition of PDE4B isolated from human U937 cells using [3H]-cAMP incubated for 30 mins.
Series [2] relates to PBMC. The series can be described thus: Inhibition of LPS-induced TNFalpha production in human PBMC pre-incubated for 30 mins before LPS stimulation for 18 hrs by TR-FRET assay. In kind it is functional, cell-based. In short, it runs like this:
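PBMCs isolated from buffy coats (blood diluted 1:1 saline) and suspended at 5 × 10⁵ cells/mL in RPMI 1640 with 0.5% human serum albumin, pen/strep, 2 mM L-glutamine. 30 min compound pre-incubation, then 18 h LPS stimulation; supernatant TNF-α by TR-FRET (665 nm signal, 620 nm control); IC50 in μM.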
On the technique in general: In TR-FRET formats the signal depends on donor and acceptor labels being close together.

Series [3] addresses 3',5'-cyclic-AMP phosphodiesterase 4D (Homo sapiens, UniProt Q08499). Briefly: Inhibition of PDE4D isolated from human U937 cells using [3H]-cAMP incubated for 30 mins.
Series [4] deals with Mus musculus. Briefly: Inhibition of LPS-induced TNFalpha production in Swiss Albino mouse model of sepsis at 10 mg/kg, po pre-treated 30 mins before LPS challenge and measured 90 mins post LPS injection by ELISA method relative to untreated control. In kind it is functional. Put shortly: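 Female Swiss albino mice, weight-matched groups (n = 6), fasted 20 h with water; test compound given orally at 10 mg/kg as suspension in 0.5% Tween 80 / 0.25% sodium CMC, controls vehicle only. 30 min later 500 μg E. coli LPS (B4) i.p. in phosphate buffer; retro-orbital bleed at 90 min, serum TNF-α by mouse ELISA.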
(An ELISA detects its analyte on a solid surface through an enzyme-linked reagent.)

The test system of series [5] is Rattus norvegicus. The series can be described thus: Inhibition of LPS-induced neutropenia in Sprague-Dawley rat model of asthma assessed as reduction in neutrophils in BAL fluid at 10 mg/kg, po pre-treated 30 mins before LPS challenge and measured 6 hrs after LPS injection relative to untreated control. The format is functional. The settings on record: in the assay text read “neutrophilia” for “neutropenia”. Put shortly:
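Male Sprague Dawley rats acclimatized one week, randomized by weight (n = 6). Compound at 10 mg/kg po in 0.25% carboxymethyl cellulose vehicle given 30 min before 40 min exposure to 100 μg/mL E. coli LPS (B4). BAL at 6 h after exposure; total cell count and differential count versus control.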

Series [6] has as its system PBMC. Briefly: Potency index, ratio of IC50 for rolipram to IC50 for test compound for inhibition of LPS-induced TNFalpha production in human PBMC pre-incubated for 30 mins before LPS stimulation for 18 hrs by TR-FRET assay. The format is functional.
Series [7] concerns the target PDE7A (Homo sapiens, UniProt Q13946). Briefly: Inhibition of human PDE7A at 100 uM.
Series [8] has as its target PDE11A (Homo sapiens, UniProt Q9HCR9). Briefly: Inhibition of human PDE11A at 100 uM.
The target in series [9] is PDE3B (Homo sapiens, UniProt Q13370). Briefly: Inhibition of human PDE3B at 100 uM.
Series [10] addresses PDE8A (Homo sapiens, UniProt O60658). The series can be described thus: Inhibition of human PDE8A at 100 uM.
In series [11] the target is T1, 3',5'-cyclic-AMP phosphodiesterase 4B. Briefly: Inhibition of human PDE4B at 100 uM.
Series [12] deals with PDE5A (Homo sapiens, UniProt O76074). The series can be described thus: Inhibition of human PDE5A at 100 uM.
Series [13] deals with PDE6C (Homo sapiens, UniProt P51160). Briefly: Inhibition of human PDE6C at 100 uM.
The target in series [14] is PDE1A (Homo sapiens, UniProt P54750). The series can be described thus: Inhibition of human PDE1A at 100 uM.
The target in series [15] is PDE2A (Homo sapiens, UniProt O00408). Briefly: Inhibition of human PDE2A at 100 uM.
Series [16] has as its target PDE10A (Homo sapiens, UniProt Q9Y233). Briefly: Inhibition of human PDE10A at 100 uM.
Series [17] addresses PDE9A (Homo sapiens, UniProt O76083). The series can be described thus: Inhibition of human PDE9A at 100 uM.

Sequence of 3',5'-cyclic-AMP phosphodiesterase 4D (Q08499 whole entry): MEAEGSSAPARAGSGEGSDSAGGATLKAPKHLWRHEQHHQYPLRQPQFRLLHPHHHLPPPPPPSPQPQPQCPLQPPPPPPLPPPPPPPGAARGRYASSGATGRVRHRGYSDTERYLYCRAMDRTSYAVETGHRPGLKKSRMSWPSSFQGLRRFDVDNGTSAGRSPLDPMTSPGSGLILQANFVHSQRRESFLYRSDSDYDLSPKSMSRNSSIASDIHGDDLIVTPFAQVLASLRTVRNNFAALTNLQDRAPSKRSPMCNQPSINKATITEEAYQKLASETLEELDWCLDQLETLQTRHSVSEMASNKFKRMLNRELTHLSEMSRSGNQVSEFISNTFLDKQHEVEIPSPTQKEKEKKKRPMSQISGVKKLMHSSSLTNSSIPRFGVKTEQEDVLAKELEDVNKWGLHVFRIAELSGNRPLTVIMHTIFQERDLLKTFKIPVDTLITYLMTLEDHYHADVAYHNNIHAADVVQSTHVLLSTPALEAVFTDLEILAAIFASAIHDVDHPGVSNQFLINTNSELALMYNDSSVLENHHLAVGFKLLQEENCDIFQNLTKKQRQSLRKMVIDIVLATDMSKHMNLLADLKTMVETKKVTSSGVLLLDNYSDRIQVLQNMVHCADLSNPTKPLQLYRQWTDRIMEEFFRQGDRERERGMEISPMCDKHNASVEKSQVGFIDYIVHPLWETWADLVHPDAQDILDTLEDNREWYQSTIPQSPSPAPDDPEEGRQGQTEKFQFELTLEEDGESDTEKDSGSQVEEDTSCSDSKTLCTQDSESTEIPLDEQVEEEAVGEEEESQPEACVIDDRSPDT
T1 sequence (Q07343 whole entry): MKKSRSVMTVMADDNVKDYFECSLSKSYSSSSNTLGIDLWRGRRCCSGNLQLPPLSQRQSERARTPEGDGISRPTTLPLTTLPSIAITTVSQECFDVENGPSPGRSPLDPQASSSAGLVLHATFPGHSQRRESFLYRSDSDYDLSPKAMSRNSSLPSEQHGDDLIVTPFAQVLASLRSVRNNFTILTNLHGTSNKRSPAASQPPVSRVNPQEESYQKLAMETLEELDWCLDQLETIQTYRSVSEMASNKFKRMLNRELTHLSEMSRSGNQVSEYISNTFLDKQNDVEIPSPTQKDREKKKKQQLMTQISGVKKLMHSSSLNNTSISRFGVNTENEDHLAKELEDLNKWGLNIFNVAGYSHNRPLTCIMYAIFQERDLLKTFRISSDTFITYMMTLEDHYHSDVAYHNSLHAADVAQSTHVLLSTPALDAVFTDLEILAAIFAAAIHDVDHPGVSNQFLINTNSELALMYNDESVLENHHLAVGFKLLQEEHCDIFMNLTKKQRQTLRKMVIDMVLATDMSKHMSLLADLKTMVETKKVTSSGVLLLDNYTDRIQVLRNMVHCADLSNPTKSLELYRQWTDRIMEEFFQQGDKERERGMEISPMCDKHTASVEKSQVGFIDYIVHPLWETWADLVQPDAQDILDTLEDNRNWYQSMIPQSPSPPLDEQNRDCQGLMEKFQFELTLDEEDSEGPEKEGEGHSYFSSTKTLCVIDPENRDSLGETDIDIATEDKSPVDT
Sequence of PDE9A (O76083 whole entry): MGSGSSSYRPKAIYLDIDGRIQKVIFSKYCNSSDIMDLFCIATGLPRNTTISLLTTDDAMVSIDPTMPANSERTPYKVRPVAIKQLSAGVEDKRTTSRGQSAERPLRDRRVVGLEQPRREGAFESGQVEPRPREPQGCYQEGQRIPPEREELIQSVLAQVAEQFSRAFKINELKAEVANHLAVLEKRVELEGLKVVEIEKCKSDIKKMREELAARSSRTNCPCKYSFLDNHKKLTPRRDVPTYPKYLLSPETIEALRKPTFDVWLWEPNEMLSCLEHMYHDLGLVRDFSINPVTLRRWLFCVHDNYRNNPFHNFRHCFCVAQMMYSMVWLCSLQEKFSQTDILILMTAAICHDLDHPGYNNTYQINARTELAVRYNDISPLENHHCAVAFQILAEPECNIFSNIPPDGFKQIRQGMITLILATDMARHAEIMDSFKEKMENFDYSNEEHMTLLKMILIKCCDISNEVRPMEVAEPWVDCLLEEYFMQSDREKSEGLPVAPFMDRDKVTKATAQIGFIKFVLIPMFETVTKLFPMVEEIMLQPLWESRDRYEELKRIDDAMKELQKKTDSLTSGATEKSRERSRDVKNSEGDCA
Sequence of PDE10A (Q9Y233 whole entry): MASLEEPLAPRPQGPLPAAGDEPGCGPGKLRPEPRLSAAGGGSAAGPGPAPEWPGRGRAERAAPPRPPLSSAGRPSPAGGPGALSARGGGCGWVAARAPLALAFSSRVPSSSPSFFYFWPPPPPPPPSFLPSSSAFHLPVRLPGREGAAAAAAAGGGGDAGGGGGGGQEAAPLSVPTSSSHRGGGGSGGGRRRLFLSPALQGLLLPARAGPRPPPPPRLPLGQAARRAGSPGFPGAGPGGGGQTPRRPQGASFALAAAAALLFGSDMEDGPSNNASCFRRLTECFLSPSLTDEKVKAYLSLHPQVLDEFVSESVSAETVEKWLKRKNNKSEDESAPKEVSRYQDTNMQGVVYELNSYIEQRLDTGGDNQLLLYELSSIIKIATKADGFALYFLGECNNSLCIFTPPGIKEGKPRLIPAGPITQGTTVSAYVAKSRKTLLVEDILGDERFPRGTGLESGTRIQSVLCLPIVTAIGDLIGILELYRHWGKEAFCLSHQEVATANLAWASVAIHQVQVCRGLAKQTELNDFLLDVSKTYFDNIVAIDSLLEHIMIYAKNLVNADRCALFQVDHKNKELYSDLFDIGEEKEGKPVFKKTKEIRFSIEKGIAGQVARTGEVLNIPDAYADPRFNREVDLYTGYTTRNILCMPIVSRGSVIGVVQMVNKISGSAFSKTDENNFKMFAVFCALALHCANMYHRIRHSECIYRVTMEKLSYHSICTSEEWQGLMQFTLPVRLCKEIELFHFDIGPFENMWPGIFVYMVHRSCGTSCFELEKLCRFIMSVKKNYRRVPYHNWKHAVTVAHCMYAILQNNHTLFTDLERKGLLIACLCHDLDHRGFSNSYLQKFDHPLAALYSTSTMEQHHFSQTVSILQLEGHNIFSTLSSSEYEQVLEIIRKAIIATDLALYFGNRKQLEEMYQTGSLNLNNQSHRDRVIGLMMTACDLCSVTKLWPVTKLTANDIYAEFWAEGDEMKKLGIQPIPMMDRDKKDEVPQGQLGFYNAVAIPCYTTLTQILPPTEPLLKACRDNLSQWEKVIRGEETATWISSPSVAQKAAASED
Sequence of PDE11A (Q9HCR9 whole entry): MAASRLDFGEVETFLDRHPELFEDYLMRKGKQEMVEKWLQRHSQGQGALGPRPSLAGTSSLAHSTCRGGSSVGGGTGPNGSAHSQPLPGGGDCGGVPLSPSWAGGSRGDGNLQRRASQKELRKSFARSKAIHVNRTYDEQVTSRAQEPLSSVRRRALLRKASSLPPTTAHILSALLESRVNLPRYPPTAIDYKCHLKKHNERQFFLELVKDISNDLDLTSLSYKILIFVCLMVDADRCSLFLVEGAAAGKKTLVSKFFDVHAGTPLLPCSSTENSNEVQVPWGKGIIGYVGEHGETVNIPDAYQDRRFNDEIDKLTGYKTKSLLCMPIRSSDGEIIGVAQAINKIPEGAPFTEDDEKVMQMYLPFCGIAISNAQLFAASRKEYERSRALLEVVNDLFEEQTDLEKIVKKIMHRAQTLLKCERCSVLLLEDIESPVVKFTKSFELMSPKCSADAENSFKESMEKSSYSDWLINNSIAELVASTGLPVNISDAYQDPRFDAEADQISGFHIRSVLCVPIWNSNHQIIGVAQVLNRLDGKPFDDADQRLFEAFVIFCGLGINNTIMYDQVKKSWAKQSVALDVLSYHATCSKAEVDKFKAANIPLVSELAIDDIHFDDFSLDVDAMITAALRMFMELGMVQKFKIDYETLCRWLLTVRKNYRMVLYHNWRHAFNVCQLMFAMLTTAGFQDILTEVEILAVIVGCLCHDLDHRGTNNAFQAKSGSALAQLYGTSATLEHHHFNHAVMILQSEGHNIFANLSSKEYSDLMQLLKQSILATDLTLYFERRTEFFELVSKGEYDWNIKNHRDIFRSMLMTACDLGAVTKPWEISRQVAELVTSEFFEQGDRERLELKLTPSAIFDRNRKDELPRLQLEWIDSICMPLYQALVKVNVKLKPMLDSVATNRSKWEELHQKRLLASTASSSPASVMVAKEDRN
Sequence of PDE7A (Q13946 whole entry): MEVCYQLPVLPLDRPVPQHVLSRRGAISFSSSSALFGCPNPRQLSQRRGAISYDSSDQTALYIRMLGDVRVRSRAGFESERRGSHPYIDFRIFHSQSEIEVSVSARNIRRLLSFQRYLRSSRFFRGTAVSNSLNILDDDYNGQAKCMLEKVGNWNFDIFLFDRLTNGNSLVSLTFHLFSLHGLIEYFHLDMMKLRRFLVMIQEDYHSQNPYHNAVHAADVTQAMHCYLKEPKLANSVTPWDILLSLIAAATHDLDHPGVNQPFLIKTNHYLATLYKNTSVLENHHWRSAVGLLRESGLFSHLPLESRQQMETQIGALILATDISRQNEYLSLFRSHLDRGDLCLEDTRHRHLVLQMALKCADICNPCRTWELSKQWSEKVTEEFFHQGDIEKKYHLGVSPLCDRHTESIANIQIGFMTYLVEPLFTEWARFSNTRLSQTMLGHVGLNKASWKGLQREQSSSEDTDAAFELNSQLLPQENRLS

For the compound `COc1cc2c(cc1O)CN1C(=O)OCC1C2` (configuration not stated), the IC50 in series [1] is > 100 µM.
As for `COc1cc2c(cc1OCc1ccccc1)CN1C(=O)OCC1C2` (configuration not stated), half-maximal inhibition in [1] (IC50) required 8.18 µM.
In the case of `COc1cc2c(cc1OC1CCCC1)C(C)N1C(=O)OCC1C2` (mixture of isomers), the half-maximal inhibitory concentration (IC50) in [1] worked out at 1.35 µM; in series [2], 2.6 µM; in series [3] it was 12.8 µM.
For `COc1cc2c(cc1OC1CCCC1)C(c1ccccc1)N1C(=O)OCC1C2` (mixture of isomers), the IC50 turned out to be 1.95 µM in series [1], 6.75 µM in [2] and 31.6 µM in series [3]. Also, the inhibition in vivo at 10 mg/kg in series [4] is 40.4%; in [5], 28.1%.
Consider `CCCCCCC1c2cc(OC3CCCC3)c(OC)cc2CC2COC(=O)N21` (mixture of isomers), for which the IC50 was determined as 2.1 µM in [1], 7.98 µM in [2] and 23.1 µM in series [3].
In the same order, the values of `COc1cc2c(cc1OC1CCCC1)C(C1CCCCC1)N1C(=O)OCC1C2` (mixture of isomers) are 2.06 µM, 9.05 µM and 26.7 µM.
Consider `CCCCCCOc1cc2c(cc1OC)CC1COC(=O)N1C2` (racemic), for which the IC50 in series [1] stood at 6.05 µM.
`COc1cc2c(cc1OCC1CC1)CN1C(=O)OCC1C2` (racemic): the IC50 in series [1] was found to be 1.3 µM; in series [2], 9.58 µM; in [3] it was 7.15 µM.
With `COc1cc2c(cc1OC1CCCC1)CN1C(=O)OCC1C2` (racemic), in series [6], the “Ratio IC50” value is listed as 7. Further, the inhibition at 100 µM came out at 5% in series [7]; 3% in series [8]; 5% in series [9]; 12% in [10]; 14% in [12]; 8% in [13]. Further, the inhibition at 100 µM in [14] worked out at 12%; in [15] it was 3%; in series [16], 1%; in series [17], 2%. Moreover, the IC50 in [1] is 0.6 µM; in series [2] it was 1.35 µM; in [3], 5.13 µM. The compound further had an inhibition in series [11] of 100%. Further, the inhibition in vivo at 10 mg/kg in series [4] came out at 48.2%; in [5] it was 42.3%.
As for `CCCCCOc1cc2c(cc1OC)CC1COC(=O)N1C2` (racemic), the figures for the 50% inhibitory concentration (IC50) in series [1] and in series [3] were 4.1 µM and 23.3 µM, respectively.
Turning to `COc1cc2c(cc1OC)CN1C(=O)OCC1C2` (racemic), in series [1], half-maximal inhibition (IC50) was put at 52.1 µM. This counts as double-digit micromolar.
`COc1cc2c(cc1OC1CCCCC1)CN1C(=O)OCC1C2` (racemic): the IC50 is 2.62 µM in series [1], 8.4 µM in series [2] and 13.9 µM in [3].
With `CCCOc1cc2c(cc1OC)CC1COC(=O)N1C2` (racemic), in [1], inhibition was half-maximal at 22.4 µM (IC50).
Take `COc1ccc(C2CNC(=O)C2)cc1OC1CCCC1` (configuration not stated) [ROLIPRAM]: the IC50 in series [2] was determined as 10.8 µM. Also, the inhibition in vivo at 10 mg/kg was 41% in [4] and 32.3% in series [5].
